Laboratory results: ChEMBL document CHEMBL3734757, “Discovery of novel quinoline-based mTOR inhibitors via introducing intra-molecular hydrogen bonding scaffold (iMHBS): The design, synthesis and biological evaluation” (Bioorg Med Chem, 2015)
pIC50: −log10 of the molar value. Calls of active or inactive are those of the source. The calls are words filed in the database; no cut-off is given here.

Experiments:
[1] = target: Serine/threonine-protein kinase mTOR (Homo sapiens, UniProt P42345); assay: Inhibition of mTOR (unknown origin) using ULight-4E-BP1 peptide as substrate after 1 hr by lance ultra assay
MCF7 [2] = assay: Inhibition of mTORC2 in human MCF7 cells assessed as downregulation of pAKT(Ser473) at 0.5 uM after 2 hrs by Western blot analysis; assay type: cell-based
mTORC1 (Homo sapiens) = mTORC1 (Homo sapiens) (UniProt P42345+Q8N122+Q9BVC4); conditions: MCF7, 0.5 uM
mTORC1 (Homo sapiens), sequence (Q8N122 whole entry, looked up, other chains not shown): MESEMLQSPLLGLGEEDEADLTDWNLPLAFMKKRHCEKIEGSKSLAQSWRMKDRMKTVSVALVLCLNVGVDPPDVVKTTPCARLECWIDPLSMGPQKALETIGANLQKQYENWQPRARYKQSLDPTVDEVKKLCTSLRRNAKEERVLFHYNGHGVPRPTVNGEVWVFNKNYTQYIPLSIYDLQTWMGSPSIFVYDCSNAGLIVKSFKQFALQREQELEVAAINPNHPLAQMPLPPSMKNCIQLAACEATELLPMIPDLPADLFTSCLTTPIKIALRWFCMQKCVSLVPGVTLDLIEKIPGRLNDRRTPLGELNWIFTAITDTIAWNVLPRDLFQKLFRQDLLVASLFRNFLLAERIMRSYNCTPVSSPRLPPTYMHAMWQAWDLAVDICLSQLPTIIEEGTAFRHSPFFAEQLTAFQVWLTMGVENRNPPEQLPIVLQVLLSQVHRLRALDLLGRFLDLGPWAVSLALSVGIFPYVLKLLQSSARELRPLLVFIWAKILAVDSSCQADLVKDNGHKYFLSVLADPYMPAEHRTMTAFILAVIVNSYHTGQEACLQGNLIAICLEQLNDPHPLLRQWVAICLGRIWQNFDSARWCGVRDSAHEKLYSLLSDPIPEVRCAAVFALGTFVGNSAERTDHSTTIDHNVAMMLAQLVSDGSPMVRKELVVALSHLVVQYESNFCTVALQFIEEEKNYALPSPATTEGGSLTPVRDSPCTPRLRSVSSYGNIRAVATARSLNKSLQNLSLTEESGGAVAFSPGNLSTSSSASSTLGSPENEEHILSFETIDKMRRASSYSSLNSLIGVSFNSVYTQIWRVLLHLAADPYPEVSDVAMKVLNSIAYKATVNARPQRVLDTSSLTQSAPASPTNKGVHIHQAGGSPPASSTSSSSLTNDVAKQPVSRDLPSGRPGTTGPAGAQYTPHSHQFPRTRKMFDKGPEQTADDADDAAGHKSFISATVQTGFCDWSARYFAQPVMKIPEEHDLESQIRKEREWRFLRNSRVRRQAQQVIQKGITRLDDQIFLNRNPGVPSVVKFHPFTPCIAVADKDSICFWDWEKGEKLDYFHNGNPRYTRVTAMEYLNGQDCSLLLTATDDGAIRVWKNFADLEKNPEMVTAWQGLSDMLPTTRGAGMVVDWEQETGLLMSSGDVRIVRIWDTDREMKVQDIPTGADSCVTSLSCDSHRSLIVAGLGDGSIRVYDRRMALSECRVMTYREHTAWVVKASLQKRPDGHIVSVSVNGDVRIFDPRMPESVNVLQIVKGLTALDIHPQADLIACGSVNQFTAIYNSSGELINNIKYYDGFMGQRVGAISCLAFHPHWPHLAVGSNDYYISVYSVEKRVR
mTORC1 (Homo sapiens), sequence (Q9BVC4 whole entry, looked up, other chains not shown): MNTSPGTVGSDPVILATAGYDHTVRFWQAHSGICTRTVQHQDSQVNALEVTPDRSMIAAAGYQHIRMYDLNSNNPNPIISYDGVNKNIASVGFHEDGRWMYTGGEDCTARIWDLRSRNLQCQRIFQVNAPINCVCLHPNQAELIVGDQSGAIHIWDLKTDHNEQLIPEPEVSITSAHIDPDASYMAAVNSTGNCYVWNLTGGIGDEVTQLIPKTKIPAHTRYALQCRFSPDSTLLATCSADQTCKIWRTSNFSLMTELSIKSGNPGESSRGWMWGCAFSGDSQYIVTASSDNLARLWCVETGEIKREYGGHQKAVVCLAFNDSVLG

cells [3] = conditions: Homo sapiens, HCT-116, 72 h
cells [4] = conditions: Homo sapiens, PC-3, 72 h
MCF7 [5] = assay: cells; conditions: Homo sapiens, MCF7, 72 h
[6] = target: T1, Phosphatidylinositol 4,5-bisphosphate 3-kinase catalytic subunit alpha isoform (Homo sapiens, UniProt P42336); assay: Inhibition of PI3Kalpha (unknown origin) after 1 hr by Kinase-Glo Luminescent assay
T1 sequence (P42336 whole entry, canonical isoform): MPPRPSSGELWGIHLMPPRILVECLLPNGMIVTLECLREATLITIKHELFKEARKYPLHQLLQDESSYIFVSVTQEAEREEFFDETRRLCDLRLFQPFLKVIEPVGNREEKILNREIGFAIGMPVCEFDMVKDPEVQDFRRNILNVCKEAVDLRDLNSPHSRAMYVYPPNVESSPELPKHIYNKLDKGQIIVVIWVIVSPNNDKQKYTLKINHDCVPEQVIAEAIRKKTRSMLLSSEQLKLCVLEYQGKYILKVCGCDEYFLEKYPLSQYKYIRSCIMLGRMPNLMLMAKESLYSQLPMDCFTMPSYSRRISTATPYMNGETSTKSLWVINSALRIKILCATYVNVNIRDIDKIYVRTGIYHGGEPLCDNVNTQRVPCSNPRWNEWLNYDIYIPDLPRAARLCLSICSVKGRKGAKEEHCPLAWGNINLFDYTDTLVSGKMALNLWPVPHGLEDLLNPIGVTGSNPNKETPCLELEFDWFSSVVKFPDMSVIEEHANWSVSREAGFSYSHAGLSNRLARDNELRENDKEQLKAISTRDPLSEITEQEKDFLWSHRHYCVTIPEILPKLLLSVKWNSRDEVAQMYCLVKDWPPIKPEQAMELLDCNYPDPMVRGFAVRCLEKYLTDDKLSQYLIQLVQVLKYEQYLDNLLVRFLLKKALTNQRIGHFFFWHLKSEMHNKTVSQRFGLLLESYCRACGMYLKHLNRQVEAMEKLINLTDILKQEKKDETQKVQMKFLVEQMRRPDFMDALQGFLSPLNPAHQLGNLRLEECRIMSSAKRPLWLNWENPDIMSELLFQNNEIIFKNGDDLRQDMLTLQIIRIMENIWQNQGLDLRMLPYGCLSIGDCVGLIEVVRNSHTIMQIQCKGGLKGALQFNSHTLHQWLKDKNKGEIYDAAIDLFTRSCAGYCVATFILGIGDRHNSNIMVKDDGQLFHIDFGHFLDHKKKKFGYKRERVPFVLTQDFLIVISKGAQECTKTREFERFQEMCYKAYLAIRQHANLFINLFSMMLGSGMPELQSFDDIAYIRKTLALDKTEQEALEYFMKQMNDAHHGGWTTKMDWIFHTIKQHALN

[7] = target: T2, Phosphatidylinositol 4,5-bisphosphate 3-kinase catalytic subunit beta isoform (Homo sapiens, UniProt P42338); assay: Inhibition of PI3Kbeta (unknown origin) after 1 hr by ADP-Glo Luminescent assay
Summary of the method: (§1)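 Purchased PI3Kβ reaction run 1 h at room temperature. An aliquot was moved to a new plate and stopped with an equal volume of ADP-Glo reagent, equilibrated 40 min. Kinase detection reagent added, shaken 1 min, equilibrated 60 min, then luminescence read. Inhibition relative to DMSO (max) and no-enzyme (min) controls; IC50 from four-parameter Hill fit.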
Target sequence in this assay (P42338 whole entry, canonical isoform): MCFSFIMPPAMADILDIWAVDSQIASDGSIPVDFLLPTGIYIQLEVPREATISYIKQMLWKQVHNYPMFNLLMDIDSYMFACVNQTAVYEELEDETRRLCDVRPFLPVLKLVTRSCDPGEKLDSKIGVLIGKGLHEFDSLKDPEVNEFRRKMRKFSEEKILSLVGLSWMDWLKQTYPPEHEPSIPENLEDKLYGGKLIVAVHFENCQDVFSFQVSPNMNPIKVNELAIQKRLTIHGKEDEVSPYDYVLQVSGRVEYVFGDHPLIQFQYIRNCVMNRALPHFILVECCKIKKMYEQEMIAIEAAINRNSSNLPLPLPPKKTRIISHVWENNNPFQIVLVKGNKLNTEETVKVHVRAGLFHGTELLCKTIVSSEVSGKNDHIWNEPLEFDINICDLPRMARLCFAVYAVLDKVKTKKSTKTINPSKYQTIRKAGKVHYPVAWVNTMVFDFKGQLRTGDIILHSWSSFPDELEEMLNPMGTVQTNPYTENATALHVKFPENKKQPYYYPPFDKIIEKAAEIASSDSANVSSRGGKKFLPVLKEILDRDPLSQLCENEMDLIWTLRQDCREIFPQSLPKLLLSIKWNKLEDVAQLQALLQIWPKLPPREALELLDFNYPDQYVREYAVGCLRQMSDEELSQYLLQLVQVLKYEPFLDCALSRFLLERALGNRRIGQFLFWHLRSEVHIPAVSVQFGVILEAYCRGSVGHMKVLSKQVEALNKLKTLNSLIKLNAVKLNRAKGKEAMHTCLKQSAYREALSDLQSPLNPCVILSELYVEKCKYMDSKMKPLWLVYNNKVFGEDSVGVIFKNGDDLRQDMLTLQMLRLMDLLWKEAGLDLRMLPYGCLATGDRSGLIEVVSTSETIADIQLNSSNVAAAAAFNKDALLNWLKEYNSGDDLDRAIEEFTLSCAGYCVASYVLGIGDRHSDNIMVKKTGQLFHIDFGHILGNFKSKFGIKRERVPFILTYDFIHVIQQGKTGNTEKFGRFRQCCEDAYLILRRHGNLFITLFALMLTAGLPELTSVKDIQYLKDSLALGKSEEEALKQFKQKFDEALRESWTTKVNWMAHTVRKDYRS

[8] = target: T3, Phosphatidylinositol 4,5-bisphosphate 3-kinase catalytic subunit gamma isoform (Homo sapiens, UniProt P48736); assay: Inhibition of PI3Kgamma (unknown origin) after 1 hr by ADP-Glo Luminescent assay
Target sequence in this assay (P48736 whole entry, canonical isoform): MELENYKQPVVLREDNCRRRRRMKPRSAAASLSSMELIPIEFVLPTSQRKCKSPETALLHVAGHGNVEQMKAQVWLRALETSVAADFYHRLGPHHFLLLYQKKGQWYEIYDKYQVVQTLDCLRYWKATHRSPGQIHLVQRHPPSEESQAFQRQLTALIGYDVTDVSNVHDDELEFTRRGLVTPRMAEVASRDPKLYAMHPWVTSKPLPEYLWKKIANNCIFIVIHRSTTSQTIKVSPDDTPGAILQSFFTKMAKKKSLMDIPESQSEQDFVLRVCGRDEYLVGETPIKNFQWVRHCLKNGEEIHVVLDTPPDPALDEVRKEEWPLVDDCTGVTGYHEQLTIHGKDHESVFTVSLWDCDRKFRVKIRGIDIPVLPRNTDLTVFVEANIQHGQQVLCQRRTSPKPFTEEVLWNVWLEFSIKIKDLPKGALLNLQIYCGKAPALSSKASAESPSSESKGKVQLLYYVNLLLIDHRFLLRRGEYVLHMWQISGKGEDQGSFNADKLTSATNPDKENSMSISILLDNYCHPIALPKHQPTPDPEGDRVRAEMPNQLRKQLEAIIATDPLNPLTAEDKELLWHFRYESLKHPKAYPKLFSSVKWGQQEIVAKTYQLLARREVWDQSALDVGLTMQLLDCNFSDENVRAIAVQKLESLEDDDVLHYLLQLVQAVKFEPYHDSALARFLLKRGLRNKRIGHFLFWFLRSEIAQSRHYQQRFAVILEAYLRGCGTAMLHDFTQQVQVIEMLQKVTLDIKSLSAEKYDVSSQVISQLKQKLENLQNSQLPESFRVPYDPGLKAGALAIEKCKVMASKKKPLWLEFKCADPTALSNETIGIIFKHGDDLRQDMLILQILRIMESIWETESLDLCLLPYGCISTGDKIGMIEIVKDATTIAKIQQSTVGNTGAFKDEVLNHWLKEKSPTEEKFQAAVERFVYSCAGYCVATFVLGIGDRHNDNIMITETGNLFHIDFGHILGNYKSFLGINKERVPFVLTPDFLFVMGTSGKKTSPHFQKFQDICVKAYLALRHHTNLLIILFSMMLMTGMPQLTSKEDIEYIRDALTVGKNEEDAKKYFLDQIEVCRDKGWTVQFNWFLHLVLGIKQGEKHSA

[9] = target: T4, Phosphatidylinositol 4,5-bisphosphate 3-kinase catalytic subunit delta isoform (Homo sapiens, UniProt O00329); assay: Inhibition of PI3Kdelta (unknown origin) after 1 hr by ADP-Glo Luminescent assay
T4 sequence (O00329 whole entry): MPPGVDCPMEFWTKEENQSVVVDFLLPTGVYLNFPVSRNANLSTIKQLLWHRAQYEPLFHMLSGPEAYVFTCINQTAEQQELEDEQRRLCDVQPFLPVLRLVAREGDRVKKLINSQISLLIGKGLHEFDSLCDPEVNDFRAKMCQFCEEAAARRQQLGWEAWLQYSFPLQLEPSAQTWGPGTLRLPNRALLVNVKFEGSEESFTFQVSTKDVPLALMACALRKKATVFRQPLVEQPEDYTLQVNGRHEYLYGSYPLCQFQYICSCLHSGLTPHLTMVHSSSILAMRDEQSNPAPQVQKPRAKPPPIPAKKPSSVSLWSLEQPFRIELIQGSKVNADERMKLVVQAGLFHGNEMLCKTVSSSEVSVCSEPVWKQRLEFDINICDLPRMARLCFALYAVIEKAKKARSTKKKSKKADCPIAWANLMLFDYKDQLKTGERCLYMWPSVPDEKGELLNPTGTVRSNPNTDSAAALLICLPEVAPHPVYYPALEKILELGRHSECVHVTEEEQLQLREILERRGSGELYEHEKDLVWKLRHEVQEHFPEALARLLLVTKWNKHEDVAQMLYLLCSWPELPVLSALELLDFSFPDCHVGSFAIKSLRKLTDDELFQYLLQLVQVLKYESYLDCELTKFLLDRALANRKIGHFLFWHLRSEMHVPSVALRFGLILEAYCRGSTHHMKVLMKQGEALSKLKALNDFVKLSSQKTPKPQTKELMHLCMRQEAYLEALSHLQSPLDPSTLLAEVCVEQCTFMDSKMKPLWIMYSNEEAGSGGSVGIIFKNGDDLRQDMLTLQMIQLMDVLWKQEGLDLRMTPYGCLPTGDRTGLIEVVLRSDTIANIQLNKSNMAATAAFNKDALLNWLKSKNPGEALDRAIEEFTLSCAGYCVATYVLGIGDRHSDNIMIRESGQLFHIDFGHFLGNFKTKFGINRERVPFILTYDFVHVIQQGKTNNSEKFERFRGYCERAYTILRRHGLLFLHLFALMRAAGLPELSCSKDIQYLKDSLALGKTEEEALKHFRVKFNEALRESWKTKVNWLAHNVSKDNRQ

MCF7 [10] = assay: Inhibition of mTORC1/2 in human MCF7 cells assessed as downregulation of pAKT(Ser473) and pS6(Ser235) at 0.5 uM after 2 hrs by Western blot analysis; assay type: cell-based
MCF7 [11] = assay: Inhibition of mTORC2 in human MCF7 cells assessed as downregulation of pAKT(Ser473) at 0.1 uM after 2 hrs by Western blot analysis
[12] = target: T1, Phosphatidylinositol 4,5-bisphosphate 3-kinase catalytic subunit alpha isoform; assay: Inhibition of PI3Kalpha (unknown origin) at 1 uM after 1 hr by Kinase-Glo Luminescent assay
Summary of the method: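 Purchased PI3Kα in buffer of 50 mM HEPES pH 7.5, 3 mM MgCl2, 1 mM EDTA, 100 mM NaCl, 0.03% CHAPS, 2 mM DTT; substrate PIP2 plus ATP. Reaction 1 h at room temperature, stopped with Kinase-Glo reagent, 15 min equilibration, luminescence read. Percent inhibition from no-enzyme and DMSO controls; IC50 from four-parameter Hill fit.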

[13] = target: T2, Phosphatidylinositol 4,5-bisphosphate 3-kinase catalytic subunit beta isoform; assay: Inhibition of PI3Kbeta (unknown origin) at 1 uM after 1 hr by ADP-Glo Luminescent assay; summary of the method: as §1
Target sequence in this assay (P42338 whole entry, looked up, canonical isoform): as the sequence (P42338 whole entry, canonical isoform) above

[14] = target: T3, Phosphatidylinositol 4,5-bisphosphate 3-kinase catalytic subunit gamma isoform; assay: Inhibition of PI3Kgamma (unknown origin) at 1 uM after 1 hr by ADP-Glo Luminescent assay
Target sequence in this assay (P48736 whole entry, looked up, canonical isoform): as the sequence (P48736 whole entry, canonical isoform) above

[15] = target: T5, Phosphatidylinositol 4,5-bisphosphate 3-kinase catalytic subunit delta isoform (Homo sapiens) (UniProt O00329); assay: Inhibition of PI3Kdelta (unknown origin) at 1 uM after 1 hr by ADP-Glo Luminescent assay
T5 sequence (whole entry): T4 sequence (O00329 whole entry)

[16] = Metabolic stability in simulated gastric fluid after 45 mins; assay type: ADME; conditions: simulated gi fluid, 0.75 h
[17] = Metabolic stability in simulated intestinal fluid after 45 mins; assay type: ADME; conditions: simulated gi fluid, 0.75 h
[18] = Metabolic stability in rat liver microsomes after 30 mins; assay type: ADME; conditions: read-out: Stability
[19] = Metabolic stability in human liver microsomes after 30 mins; assay type: ADME; conditions: read-out: Stability
[20] = Metabolic stability in human liver microsomes after 60 mins; assay type: ADME; conditions: read-out: Stability

Row | pIC50 (cells [3]) | pIC50 (cells [4]) | pIC50 (MCF7 [5]) | SMILES | further results
1 | 6.17 | 6.08 | 6.28 | CC(C)(C#N)c1ccc(Nc2c(C(N)=O)cnc3ccc(-c4ccc(N)nc4)cc23)cc1 | 
2 | 5.74 | 5.97 | 6.39 | NC(=O)c1cnc2ccc(-c3ccc(N)nc3)cc2c1Nc1cccc(C(F)(F)F)c1 | 
3 | 5.62 | 5.84 | 6.24 | CCC(=O)N1CCN(c2ccc(Nc3c(C(N)=O)cnc4ccc(-c5ccc(N)nc5)cc34)cc2C(F)(F)F)CC1 | 
4 | 4.76 | < 4.30 | 5.90 | Cn1nccc1-c1ccc2ncc(C(N)=O)c(Nc3ccc(C(C)(C)C#N)cc3)c2c1 | 
5 | 5.06 | 5.15 | 5.89 | CNC(=O)c1cnc2ccc(-c3cnc4ccccc4c3)cc2c1Nc1ccc(C(C)(C)C#N)cc1 | 
6 | 5.34 | 5.55 | 6.02 | CC(C)(C#N)c1ccc(Nc2c(C(N)=O)cnc3ccc(-c4cnc5ccccc5c4)cc23)cc1 | pIC50 [1]: 7.48; inhibition [12]: 26.9%; inhibition [13]: 10.3%; inhibition [14]: -2.4%
7 | 5.33 | 5.76 | 6.31 | CNC(=O)c1cnc2ccc(-c3ccc(N)nc3)cc2c1Nc1ccc(C(C)(C)C#N)cc1 | 
8 | 5.59 | 5.78 | 5.80 | COc1ccc(-c2ccc3ncc(C(N)=O)c(Nc4ccc(C(C)(C)C#N)cc4)c3c2)cn1 | 

More lines, now with the values behind:

Row | SMILES | pIC50 (cells [3]) | pIC50 (cells [4]) | pIC50 (MCF7 [5]) | further results
9 | O=C(NC1CC1)c1cnc2ccc(-c3cnc4ccccc4c3)cc2c1Nc1ccc(N2CCNCC2)c(C(F)(F)F)c1 |  |  |  | pIC50 [1]: < 5.52
10 | CO[C@H]1C[C@@H]2CC[C@@H](C)[C@@](O)(O2)C(=O)C(=O)N2CCCC[C@H]2C(=O)O[C@H]([C@H](C)C[C@@H]2CC[C@@H](O)[C@H](OC)C2)CC(=O)[C@H](C)/C=C(\C)[C@@H](O)[C@@H](OC)C(=O)[C@H](C)C[C@H](C)/C=C/C=C/C=C/1C |  |  |  | inhibition (MCF7 [2]): inactive; inhibition (mTORC1 (Homo sapiens)): Active
11 | CC(=O)N1CCN(c2ccc(Nc3c(C(N)=O)cnc4ccc(-c5cnc6ccccc6c5)cc34)cc2C(F)(F)F)CC1 | 5.89 | 5.41 | 6.36 | pIC50 [1]: 7.51; pIC50 [6]: 5.61; pIC50 [7]: < 5.30; pIC50 [8]: 6.03; pIC50 [9]: < 5.30; inhibition (MCF7 [10]): Active; inhibition (MCF7 [11]): Active
12 | Cn1c(=O)n(-c2ccc(C(C)(C)C#N)cc2)c2c3cc(-c4cnc5ccccc5c4)ccc3ncc21 [DACTOLISIB] | 6.70 | 6.68 | 7.30 | 
13 | CS(=O)(=O)N1CCN(c2ccc(Nc3c(C(N)=O)cnc4ccc(-c5cnc6ccccc6c5)cc34)cc2C(F)(F)F)CC1 | 6.00 | 5.43 | 6.44 | 
14 | CN1CCN(CC(=O)N2CCN(c3ccc(Nc4c(C(N)=O)cnc5ccc(-c6cnc7ccccc7c6)cc45)cc3C(F)(F)F)CC2)CC1 | 6.01 | 6.00 | 6.36 | 
15 | COc1ccc(-c2ccc3ncc(C(N)=O)c(Nc4ccc(N5CCNCC5)c(C(F)(F)F)c4)c3c2)cn1 | 5.69 | 6.00 | 6.11 | 
16 | Cn1nccc1-c1ccc2ncc(C(N)=O)c(Nc3ccc(N4CCN(S(C)(=O)=O)CC4)c(C(F)(F)F)c3)c2c1 | 4.83 | 5.15 | 5.57 | 
17 | Cl.NC(=O)c1cnc2ccc(-c3cnc4ccccc4c3)cc2c1Nc1ccc(N2CCNCC2)c(C(F)(F)F)c1 | 6.34 | 6.21 | 6.62 | inhibition [12]: 32.3%; inhibition [13]: 1%; inhibition [14]: 6.7%; inhibition [15]: 16.7%; Stability [16]: Stable; Stability [17]: Stable; remaining at 0.5 h [18]: 50%; remaining at 0.5 h [19]: 80%; remaining at 1 h [20]: 73%
18 | NC(=O)c1cnc2ccc(-c3cnc4ccccc4c3)cc2c1Nc1cccc(C(F)(F)F)c1 | 5.50 | 5.19 | 6.22 | 
